Test results reported in paper PMC4958579 (Cell chemical biology, 2016).
Each block holds one compound with its values, some of them ahead of it.

Key:
MCF7 cells [1] = experiment: Colony formation assay, MCF7; assay type: cell-based, human; settings: 5 μM
Summary of the method: (§1)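 Cells were treated with DMSO or 5 μM test compound and colonies quantified by image intensity. Percent intensity was normalized to the average percent intensity of DMSO-treated cells, with SEM error bars. Data are from biological duplicate experiments, each run in triplicate.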

BT474 cells = experiment: Colony formation assay, BT474; assay type: cell-based, human; settings: 5 μM
Summary of the method: as §1

MDA-MB-231 cells [2] = experiment: Colony formation assay, MDA-MB-231; assay type: cell-based, human; settings: 5 μM
Summary of the method: as §1

MCF7 cells [3] = experiment: Western blot of global histone methylation, MCF7; assay type: cell-based, human; settings: 5 μM, 3 days
Summary of the method: (§2)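 Cells were exposed to DMSO or 5 μM test compound for 3 days and histone marks detected by western blot. Fold is H3K4me3 band intensity over total H3, normalized to the DMSO control. Data are from biological duplicate experiments, each run in duplicate.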

ZR-75-1 cells = experiment: Colony formation assay, ZR-75-1; assay type: cell-based, human; settings: 5 μM
Summary of the method: as §1

[4] = system: MCF10A immortalized, non-transformed mammary epithelial cells; experiment: Colony formation assay, MCF10A; assay type: cell-based, human; settings: 5 μM
PC9 lung cancer cells = experiment: Colony formation assay, PC9; assay type: cell-based, human; settings: 5 μM
MDA-MB-231 cells [5] = experiment: Western blot of global histone methylation, MDA-MB-231; assay type: cell-based, human; settings: 5 μM, 3 days
Summary of the method: as §2

MCF7 cells [6] = experiment: Real time RT-PCR of KDM5 target genes, MCF7; assay type: cell-based, human; settings: 5 μM for 3 days
Summary of the method: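 MCF7 cells were exposed to DMSO or 5 μM test compound for 3 days. BRCA1, STK6, BUB3, BUB1B, MT1F and MT1H mRNA levels were then quantified by real-time RT-PCR, with SEM error bars.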

KDM5B and KDM5C = settings: ref Horton et al., 2016; cited from earlier work
[7] = target: Flag-tagged full-length KDM5B (Homo sapiens, UniProt Q9UGL1); experiment: AlphaLISA / AlphaScreen demethylase assay, KDM5B; assay type: biochemical; settings: nanomolar enzyme concentration; two independent assays
Sequence of Flag-tagged full-length KDM5B (Q9UGL1 whole entry): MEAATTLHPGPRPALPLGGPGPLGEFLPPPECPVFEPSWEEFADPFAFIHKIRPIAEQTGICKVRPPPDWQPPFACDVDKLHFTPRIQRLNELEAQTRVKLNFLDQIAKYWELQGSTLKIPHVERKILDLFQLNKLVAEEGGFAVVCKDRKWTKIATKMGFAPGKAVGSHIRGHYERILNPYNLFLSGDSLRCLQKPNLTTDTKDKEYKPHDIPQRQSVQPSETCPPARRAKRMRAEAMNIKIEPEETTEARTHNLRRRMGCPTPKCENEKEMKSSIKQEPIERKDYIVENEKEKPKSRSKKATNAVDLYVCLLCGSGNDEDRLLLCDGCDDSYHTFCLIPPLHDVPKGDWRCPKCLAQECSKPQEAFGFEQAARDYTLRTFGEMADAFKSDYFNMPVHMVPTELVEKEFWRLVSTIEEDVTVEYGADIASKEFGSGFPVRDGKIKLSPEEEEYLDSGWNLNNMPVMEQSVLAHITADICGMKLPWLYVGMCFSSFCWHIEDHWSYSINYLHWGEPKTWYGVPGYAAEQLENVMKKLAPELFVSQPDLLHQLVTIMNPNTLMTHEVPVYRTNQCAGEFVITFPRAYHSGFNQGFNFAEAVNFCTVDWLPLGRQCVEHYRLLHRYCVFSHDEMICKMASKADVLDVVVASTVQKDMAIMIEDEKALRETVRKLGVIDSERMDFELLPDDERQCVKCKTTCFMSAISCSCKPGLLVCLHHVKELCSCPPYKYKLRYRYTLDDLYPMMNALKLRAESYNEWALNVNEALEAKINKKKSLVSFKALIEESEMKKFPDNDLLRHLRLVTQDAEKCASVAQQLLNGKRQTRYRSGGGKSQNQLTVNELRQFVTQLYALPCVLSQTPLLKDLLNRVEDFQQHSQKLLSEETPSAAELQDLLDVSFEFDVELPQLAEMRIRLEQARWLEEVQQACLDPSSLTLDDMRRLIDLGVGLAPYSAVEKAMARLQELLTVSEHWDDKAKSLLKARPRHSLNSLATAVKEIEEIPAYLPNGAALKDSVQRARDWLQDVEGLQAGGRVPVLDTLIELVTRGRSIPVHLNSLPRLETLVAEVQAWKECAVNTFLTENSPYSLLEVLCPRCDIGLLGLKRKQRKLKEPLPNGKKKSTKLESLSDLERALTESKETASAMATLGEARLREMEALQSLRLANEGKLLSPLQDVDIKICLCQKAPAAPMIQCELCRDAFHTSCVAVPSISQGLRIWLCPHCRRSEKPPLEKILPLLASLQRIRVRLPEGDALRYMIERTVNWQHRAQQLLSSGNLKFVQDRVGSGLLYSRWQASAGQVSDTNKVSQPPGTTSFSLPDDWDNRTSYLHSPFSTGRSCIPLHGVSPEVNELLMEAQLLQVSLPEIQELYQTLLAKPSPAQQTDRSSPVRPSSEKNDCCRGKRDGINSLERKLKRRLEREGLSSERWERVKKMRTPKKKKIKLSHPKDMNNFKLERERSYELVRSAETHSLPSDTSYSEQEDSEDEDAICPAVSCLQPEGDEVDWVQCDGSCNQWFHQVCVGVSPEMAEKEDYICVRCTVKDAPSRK
Summary of the method: (§3)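 Full-length human enzymes, Flag-tagged and purified from Sf21 insect cells, assayed for demethylation by AlphaScreen.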

[8] = system: KDM4A catalytic domain (residues 1-350); experiment: Demethylase inhibition, KDM4A catalytic domain; assay type: biochemical
full-length KDM6A = full-length KDM6A (Homo sapiens, UniProt O15550); experiment: AlphaScreen demethylase assay, KDM6A; assay type: biochemical; settings: at 50 μM, the highest inhibitor concentration tested
Sequence of full-length KDM6A (O15550 whole entry, species assumed): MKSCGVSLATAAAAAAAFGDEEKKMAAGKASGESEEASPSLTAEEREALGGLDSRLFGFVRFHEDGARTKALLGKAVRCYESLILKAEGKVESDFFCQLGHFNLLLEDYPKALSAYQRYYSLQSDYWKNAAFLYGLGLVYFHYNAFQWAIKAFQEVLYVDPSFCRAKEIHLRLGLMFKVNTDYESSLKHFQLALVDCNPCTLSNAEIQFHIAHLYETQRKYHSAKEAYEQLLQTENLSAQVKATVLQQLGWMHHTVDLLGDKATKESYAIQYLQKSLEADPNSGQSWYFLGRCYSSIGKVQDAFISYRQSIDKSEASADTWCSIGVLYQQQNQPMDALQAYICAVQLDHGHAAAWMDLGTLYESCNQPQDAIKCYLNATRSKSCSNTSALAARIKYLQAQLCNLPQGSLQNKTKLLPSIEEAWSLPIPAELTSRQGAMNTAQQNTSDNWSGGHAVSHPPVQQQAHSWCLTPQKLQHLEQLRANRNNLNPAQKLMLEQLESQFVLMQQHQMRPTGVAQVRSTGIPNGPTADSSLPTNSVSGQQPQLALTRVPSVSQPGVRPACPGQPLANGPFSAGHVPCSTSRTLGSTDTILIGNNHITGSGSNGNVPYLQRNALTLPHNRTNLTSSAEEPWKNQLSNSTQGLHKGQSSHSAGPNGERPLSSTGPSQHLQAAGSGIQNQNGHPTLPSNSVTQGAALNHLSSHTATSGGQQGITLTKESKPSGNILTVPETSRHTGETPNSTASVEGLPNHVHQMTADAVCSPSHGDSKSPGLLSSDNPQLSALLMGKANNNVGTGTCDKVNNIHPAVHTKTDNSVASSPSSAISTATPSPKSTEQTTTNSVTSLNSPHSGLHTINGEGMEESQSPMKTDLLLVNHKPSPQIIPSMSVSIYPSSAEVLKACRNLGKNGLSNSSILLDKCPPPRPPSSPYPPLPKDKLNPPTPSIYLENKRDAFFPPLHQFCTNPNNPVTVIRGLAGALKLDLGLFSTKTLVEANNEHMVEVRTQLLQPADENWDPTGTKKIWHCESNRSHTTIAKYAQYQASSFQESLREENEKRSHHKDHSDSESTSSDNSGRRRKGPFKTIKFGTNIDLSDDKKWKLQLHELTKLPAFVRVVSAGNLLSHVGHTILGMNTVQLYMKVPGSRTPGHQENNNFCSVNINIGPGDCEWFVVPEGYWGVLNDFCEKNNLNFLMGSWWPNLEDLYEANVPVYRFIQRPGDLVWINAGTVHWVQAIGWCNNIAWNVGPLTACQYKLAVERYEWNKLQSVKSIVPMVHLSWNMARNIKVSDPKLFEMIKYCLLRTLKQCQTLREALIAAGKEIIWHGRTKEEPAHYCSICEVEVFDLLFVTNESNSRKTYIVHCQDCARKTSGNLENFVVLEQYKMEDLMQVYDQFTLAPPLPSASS
Summary of the method: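 Full-length KDM6A demethylase activity measured by AlphaScreen with test compound up to 50 μM, the highest concentration tested. Two independent experiments; average and S.E. reported.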

[9] = target: KDM6B catalytic domain (residues 1043-1682) (Homo sapiens, UniProt O15054); experiment: AlphaScreen demethylase assay, KDM6B; assay type: biochemical; settings: at 50 μM, the highest inhibitor concentration tested
Sequence of KDM6B catalytic domain (residues 1043-1682) (O15054 1043-1682 isoform O15054-1): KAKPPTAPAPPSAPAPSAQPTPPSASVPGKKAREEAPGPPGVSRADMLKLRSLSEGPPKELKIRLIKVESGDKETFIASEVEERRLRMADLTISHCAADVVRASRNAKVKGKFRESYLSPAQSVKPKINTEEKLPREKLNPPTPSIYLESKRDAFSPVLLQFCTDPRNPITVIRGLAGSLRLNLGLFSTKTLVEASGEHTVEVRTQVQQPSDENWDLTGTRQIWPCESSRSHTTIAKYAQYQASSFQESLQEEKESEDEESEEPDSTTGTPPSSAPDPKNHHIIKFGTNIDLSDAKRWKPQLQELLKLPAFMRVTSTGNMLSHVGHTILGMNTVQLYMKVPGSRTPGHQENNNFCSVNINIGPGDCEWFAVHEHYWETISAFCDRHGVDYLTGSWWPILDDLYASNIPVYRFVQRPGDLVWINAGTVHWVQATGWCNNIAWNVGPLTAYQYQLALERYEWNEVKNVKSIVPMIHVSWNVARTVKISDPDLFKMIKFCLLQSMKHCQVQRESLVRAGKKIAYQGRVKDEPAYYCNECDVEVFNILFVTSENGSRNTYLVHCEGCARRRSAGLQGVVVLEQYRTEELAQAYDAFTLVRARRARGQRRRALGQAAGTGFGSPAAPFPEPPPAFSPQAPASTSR
Summary of the method: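 Purified KDM6B catalytic domain (residues 1043-1682) was assayed by AlphaScreen for demethylase activity across a test-compound concentration series, with 50 μM the highest concentration tested. IC50 was averaged from 4 independent experiments, with S.E.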

[10] = target: Flag-tagged full-length KDM5C (Homo sapiens, UniProt P41229); experiment: AlphaLISA / AlphaScreen demethylase assay, KDM5C; assay type: biochemical; settings: nanomolar enzyme concentration; two independent assays
Sequence of Flag-tagged full-length KDM5C (P41229 whole entry): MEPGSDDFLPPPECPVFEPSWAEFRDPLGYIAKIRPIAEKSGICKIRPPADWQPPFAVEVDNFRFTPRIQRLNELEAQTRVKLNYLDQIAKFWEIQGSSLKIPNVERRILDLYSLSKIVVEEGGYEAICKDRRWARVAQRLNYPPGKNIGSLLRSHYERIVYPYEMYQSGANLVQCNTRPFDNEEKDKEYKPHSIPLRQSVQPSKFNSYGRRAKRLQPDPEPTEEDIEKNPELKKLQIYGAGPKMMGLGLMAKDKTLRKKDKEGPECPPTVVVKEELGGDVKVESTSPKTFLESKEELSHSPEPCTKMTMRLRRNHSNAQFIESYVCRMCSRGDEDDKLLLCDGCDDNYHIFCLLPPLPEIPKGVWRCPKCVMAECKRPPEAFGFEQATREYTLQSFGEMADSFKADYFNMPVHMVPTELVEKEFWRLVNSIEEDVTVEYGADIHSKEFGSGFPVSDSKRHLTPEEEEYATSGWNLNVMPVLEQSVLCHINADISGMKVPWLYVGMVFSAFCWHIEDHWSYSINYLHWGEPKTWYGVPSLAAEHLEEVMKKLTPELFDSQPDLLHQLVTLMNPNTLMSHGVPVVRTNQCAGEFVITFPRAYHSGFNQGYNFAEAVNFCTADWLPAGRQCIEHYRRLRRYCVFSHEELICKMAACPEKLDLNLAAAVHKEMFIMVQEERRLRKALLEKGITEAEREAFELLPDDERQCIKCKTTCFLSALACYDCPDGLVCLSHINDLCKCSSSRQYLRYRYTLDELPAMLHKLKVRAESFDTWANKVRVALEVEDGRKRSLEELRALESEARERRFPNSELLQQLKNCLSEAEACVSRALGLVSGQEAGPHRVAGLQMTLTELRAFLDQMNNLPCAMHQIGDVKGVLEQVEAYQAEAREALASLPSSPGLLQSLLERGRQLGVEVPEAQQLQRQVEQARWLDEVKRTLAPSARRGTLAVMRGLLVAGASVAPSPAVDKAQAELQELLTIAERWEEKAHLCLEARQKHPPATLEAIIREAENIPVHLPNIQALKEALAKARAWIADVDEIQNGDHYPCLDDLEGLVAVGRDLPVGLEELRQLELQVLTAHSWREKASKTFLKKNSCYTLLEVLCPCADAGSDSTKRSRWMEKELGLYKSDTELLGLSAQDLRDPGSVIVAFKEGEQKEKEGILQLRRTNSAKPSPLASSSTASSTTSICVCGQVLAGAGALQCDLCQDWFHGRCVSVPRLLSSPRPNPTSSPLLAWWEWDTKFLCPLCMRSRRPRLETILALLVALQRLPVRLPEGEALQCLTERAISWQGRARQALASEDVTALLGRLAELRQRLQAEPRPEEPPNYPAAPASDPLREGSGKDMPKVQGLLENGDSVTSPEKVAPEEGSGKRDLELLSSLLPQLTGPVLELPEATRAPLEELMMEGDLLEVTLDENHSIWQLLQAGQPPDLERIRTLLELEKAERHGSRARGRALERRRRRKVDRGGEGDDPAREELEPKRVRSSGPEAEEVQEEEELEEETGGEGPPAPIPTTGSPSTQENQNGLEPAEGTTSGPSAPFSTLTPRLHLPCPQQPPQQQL
Summary of the method: as §3

[11] = target: Flag-tagged full-length KDM5A (Homo sapiens, UniProt P29375); experiment: AlphaLISA / AlphaScreen demethylase assay, KDM5A; assay type: biochemical; settings: nanomolar enzyme concentration; two independent assays
Summary of the method: as §3

SMILES: CCOC(=O)c1ccnc(CNCC(=O)N(CC)CCN(C)C)c1 [KDM5-C70]
growth inhibited (colony formation) (MCF7 cells [1]): 85%
growth inhibited (colony formation) (BT474 cells): 97%
effect on colony formation (MDA-MB-231 cells [2]): none were significantly affected
H3K4me2/me1, H3K27me3, H3K9me3/H3K36me3 levels (MCF7 cells [3]): little impact
global levels of H3K4me3 (MCF7 cells [3]): significantly increased
growth inhibited (colony formation) (ZR-75-1 cells): 70%
effect on colony formation [4]: none were significantly affected
effect on colony formation (PC9 lung cancer cells): none were significantly affected
H3K4me2/me1, H3K27me3, H3K9me3/H3K36me3 levels (MDA-MB-231 cells [5]): little impact
global levels of H3K4me3 (MDA-MB-231 cells [5]): significantly increased
expression of MT1F mRNA (MCF7 cells [6]): increase
expression of MT1H mRNA (MCF7 cells [6]): increase

SMILES: O=C(O)CCNc1cc(N2CCc3ccccc3CC2)nc(-c2ccccn2)n1 [GSK-J1]
more active against KDM5C than against KDM5B (KDM5B and KDM5C): ~ 8.5 fold

IC50, full-length KDM5B [7]: nanomolar range
weaker potency against KDM4A catalytic domain than against KDM5B catalytic domain or full length KDM5B [8]: ~ 10 fold
inhibition of KDM6A activity (full-length KDM6A): ≤ 50%
inhibition of KDM6B activity [9]: ≤ 50%
IC50, full-length KDM5C [10]: nanomolar range
IC50, full-length KDM5A [11]: nanomolar range
SMILES: CCN(CCN(C)C)C(=O)CNCc1cc(C(=O)O)ccn1 [KDM5-C49]

SMILES: Clc1ccc(N/N=C(\c2ccccc2)c2ccccn2)nc1 [JIB-04]
increased potency against KDM5B compared to KDM5C (KDM5B and KDM5C): ~ 8 fold
